Source: ChEMBL document CHEMBL1932986, “Synthesis and in vitro antimycobacterial activity of compounds derived from (R)- and (S)-2-amino-1-butanol - The crucial role of the configuration” (Eur J Med Chem, 2012)

Columns and labels:
Assay type in all cases: functional
Micrococcus luteus [1] = assay: Antibacterial activity against Micrococcus luteus ATCC 9631 at 25 mg/ml after 24 hrs by agar diffusion test; settings: ATCC 9631, 24 h, read-out: DIZ
Summary of the method: (§1)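 Agar diffusion: wells in agar filled with […] DMSO solution of compound at various concentrations; diameter of clear zone around application point measured. Bacteria grown 24 h at 37 °C on nutrient agar. Compounds first screened at 50 mg/ml; those active then tested at lower concentrations. Bracketed value = lowest concentration (mg/ml) giving zone >11 mm, reported only if activity retained at ≤1.25 mg/ml.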

Bacillus [2] = assay: Antibacterial activity against Bacillus idosus B 241 at 5 mg/ml after 24 hrs by agar diffusion test; settings: B 241, 24 h, read-out: DIZ; summary of the method: as §1
Priestia megaterium [3] = assay: Antibacterial activity against Bacillus megaterium NRRL 1353895 at 1 mg/ml after 24 hrs by agar diffusion test; settings: NRRL 1353895, 24 h, read-out: DIZ; summary of the method: as §1
Bacillus cereus [4] = assay: Antibacterial activity against Bacillus cereus ATCC 11778 at 5 mg/ml after 24 hrs by agar diffusion test; settings: ATCC 11778, 24 h, read-out: DIZ; summary of the method: as §1
Bacillus subtilis [5] = assay: Antibacterial activity against Bacillus subtilis ATCC 6633 at 25 mg/ml after 24 hrs by agar diffusion test; settings: ATCC 6633, 24 h, read-out: DIZ; summary of the method: as §1
Micrococcus luteus [6] = assay: Antibacterial activity against Sarcina lutea ATCC 9341 at 25 mg/ml after 24 hrs by agar diffusion test; settings: ATCC 9341, 24 h, read-out: DIZ
Summary of the method: (§2)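 Agar diffusion: bacteria grown 24 h at 37 °C on nutrient agar. Wells in the agar are filled with […] of compound solution in DMSO at various concentrations. The diameter of the clear zone around the application point is measured. Bracketed values give the lowest concentration (mg/ml) that produces a zone >11 mm. A first screen is run at 50 mg/ml.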

Micrococcus luteus [7] = assay: Antibacterial activity against Micrococcus luteus ATCC 9631 at 1 mg/ml after 24 hrs by agar diffusion test; settings: ATCC 9631, 24 h, read-out: DIZ; summary of the method: as §1
Bacillus [8] = assay: Antibacterial activity against Bacillus idosus B 241 at 1 mg/ml after 24 hrs by agar diffusion test; settings: B 241, 24 h, read-out: DIZ; summary of the method: as §1
Micrococcus luteus [9] = assay: Antibacterial activity against Sarcina lutea ATCC 9341 at 5 mg/ml after 24 hrs by agar diffusion test; settings: ATCC 9341, 24 h, read-out: DIZ; summary of the method: as §2
Micrococcus luteus [10] = assay: Antibacterial activity against Micrococcus luteus ATCC 9631 at 5 mg/ml after 24 hrs by agar diffusion test; settings: ATCC 9631, 24 h, read-out: DIZ; summary of the method: as §1
Staphylococcus aureus [11] = assay: Antibacterial activity against Staphylococcus aureus NRRL B 313 at 1 mg/ml after 24 hrs by agar diffusion test; settings: NRRL B 313, 24 h, read-out: DIZ
Summary of the method: (§3)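 Agar diffusion: bacteria grown 24 h at 37 °C on nutrient agar; wells cut in the seeded agar are filled with compound solution in DMSO. Read-out is the diameter of the clear zone around the application point.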

Bacillus cereus [12] = assay: Antibacterial activity against Bacillus cereus ATCC 11778 at 1 mg/ml after 24 hrs by agar diffusion test; settings: ATCC 11778, 24 h, read-out: DIZ; summary of the method: as §1
Acinetobacter johnsonii [13] = assay: Antibacterial activity against Acinetobacter johnsonii ATCC 17909 at 1 mg/ml after 24 hrs by agar diffusion test; settings: ATCC 17909, 24 h, read-out: DIZ; summary of the method: as §1
Micrococcus luteus [14] = assay: Antibacterial activity against Sarcina lutea ATCC 9341 at 1 mg/ml after 24 hrs by agar diffusion test; settings: ATCC 9341, 24 h, read-out: DIZ; summary of the method: as §1
Escherichia coli [15] = assay: Antibacterial activity against Escherichia coli ATCC 8739 at 5 mg/ml after 24 hrs by agar diffusion test; settings: ATCC 8739, 24 h, read-out: DIZ; summary of the method: as §1
Acinetobacter johnsonii [16] = assay: Antibacterial activity against Acinetobacter johnsonii ATCC 17909 at 5 mg/ml after 24 hrs by agar diffusion test; settings: ATCC 17909, 24 h, read-out: DIZ; summary of the method: as §1
Bacillus mycoides [17] = assay: Antibacterial activity against Bacillus mycoides DSMZ 274 at 5 mg/ml after 24 hrs by agar diffusion test; settings: DSMZ 274, 24 h, read-out: DIZ; summary of the method: as §1
Bacillus cereus [18] = assay: Antibacterial activity against Bacillus cereus ATCC 11778 at 25 mg/ml after 24 hrs by agar diffusion test; settings: ATCC 11778, 24 h, read-out: DIZ; summary of the method: as §1
Bacillus mycoides [19] = assay: Antibacterial activity against Bacillus mycoides DSMZ 274 at 25 mg/ml after 24 hrs by agar diffusion test; settings: DSMZ 274, 24 h, read-out: DIZ; summary of the method: as §1
Escherichia coli [20] = assay: Antibacterial activity against Escherichia coli ATCC 8739 at 1 mg/ml after 24 hrs by agar diffusion test; settings: ATCC 8739, 24 h, read-out: DIZ; summary of the method: as §1
Priestia megaterium [21] = assay: Antibacterial activity against Bacillus megaterium NRRL 1353895 at 5 mg/ml after 24 hrs by agar diffusion test; settings: NRRL 1353895, 24 h, read-out: DIZ; summary of the method: as §1
Acinetobacter johnsonii [22] = assay: Antibacterial activity against Acinetobacter johnsonii ATCC 17909 at 25 mg/ml after 24 hrs by agar diffusion test; settings: ATCC 17909, 24 h, read-out: DIZ; summary of the method: as §1
Bacillus subtilis [23] = assay: Antibacterial activity against Bacillus subtilis ATCC 6633 at 1 mg/ml after 24 hrs by agar diffusion test; settings: ATCC 6633, 24 h, read-out: DIZ; summary of the method: as §1
Bacillus subtilis [24] = assay: Antibacterial activity against Bacillus subtilis ATCC 6633 at 5 mg/ml after 24 hrs by agar diffusion test; settings: ATCC 6633, 24 h, read-out: DIZ; summary of the method: as §3
Bacillus [25] = assay: Antibacterial activity against Bacillus idosus B 241 at 25 mg/ml after 24 hrs by agar diffusion test; settings: B 241, 24 h, read-out: DIZ; summary of the method: as §1
Bacillus mycoides [26] = assay: Antibacterial activity against Bacillus mycoides DSMZ 274 at 1 mg/ml after 24 hrs by agar diffusion test; settings: DSMZ 274, 24 h, read-out: DIZ; summary of the method: as §1
Staphylococcus aureus [27] = assay: Antibacterial activity against Staphylococcus aureus NRRL B 313 at 5 mg/ml after 24 hrs by agar diffusion test; settings: NRRL B 313, 24 h, read-out: DIZ; summary of the method: as §2
Escherichia coli [28] = assay: Antibacterial activity against Escherichia coli ATCC 8739 at 25 mg/ml after 24 hrs by agar diffusion test; settings: ATCC 8739, 24 h, read-out: DIZ; summary of the method: as §1
Staphylococcus aureus [29] = assay: Antibacterial activity against Staphylococcus aureus NRRL B 313 at 25 mg/ml after 24 hrs by agar diffusion test; settings: NRRL B 313, 24 h, read-out: DIZ; summary of the method: as §2
Priestia megaterium [30] = assay: Antibacterial activity against Bacillus megaterium NRRL 1353895 at 25 mg/ml after 24 hrs by agar diffusion test; settings: NRRL 1353895, 24 h, read-out: DIZ; summary of the method: as §1

SMILES: CN[C@@H]1[C@H](O[C@H]2[C@H](O[C@H]3[C@H](O)[C@@H](O)[C@H](N=C(N)N)[C@@H](O)[C@@H]3N=C(N)N)O[C@@H](C)[C@]2(O)C=O)O[C@@H](CO)[C@H](O)[C@H]1O [STREPTOMYCIN]
- zone of inhibition at 25000 µg/mL (Micrococcus luteus [1]): 30 mm
- zone of inhibition at 5000 µg/mL (Bacillus [2]): 27 mm
- zone of inhibition at 1000 µg/mL (Priestia megaterium [3]): 20 mm
- zone of inhibition at 5000 µg/mL (Bacillus cereus [4]): 28 mm
- zone of inhibition at 25000 µg/mL (Bacillus subtilis [5]): 35 mm
- zone of inhibition at 25000 µg/mL (Micrococcus luteus [6]): 27 mm
- zone of inhibition at 1000 µg/mL (Micrococcus luteus [7]): 20 mm
- zone of inhibition at 1000 µg/mL (Bacillus [8]): 21 mm
- zone of inhibition at 5000 µg/mL (Micrococcus luteus [9]): 22 mm
- zone of inhibition at 5000 µg/mL (Micrococcus luteus [10]): 25 mm
- zone of inhibition at 1000 µg/mL (Staphylococcus aureus [11]): 20 mm
- zone of inhibition at 1000 µg/mL (Bacillus cereus [12]): 23 mm
- zone of inhibition at 1000 µg/mL (Acinetobacter johnsonii [13]): 20 mm
- zone of inhibition at 1000 µg/mL (Micrococcus luteus [14]): 19 mm
- zone of inhibition at 5000 µg/mL (Escherichia coli [15]): 26 mm
- zone of inhibition at 5000 µg/mL (Acinetobacter johnsonii [16]): 24 mm
- zone of inhibition at 5000 µg/mL (Bacillus mycoides [17]): 30 mm
- zone of inhibition at 25000 µg/mL (Bacillus cereus [18]): 30 mm
- zone of inhibition at 25000 µg/mL (Bacillus mycoides [19]): 35 mm
- zone of inhibition at 1000 µg/mL (Escherichia coli [20]): 23 mm
- zone of inhibition at 5000 µg/mL (Priestia megaterium [21]): 25 mm
- zone of inhibition at 25000 µg/mL (Acinetobacter johnsonii [22]): 30 mm
- zone of inhibition at 1000 µg/mL (Bacillus subtilis [23]): 25 mm
- zone of inhibition at 5000 µg/mL (Bacillus subtilis [24]): 30 mm
- zone of inhibition at 25000 µg/mL (Bacillus [25]): 30 mm
- zone of inhibition at 1000 µg/mL (Bacillus mycoides [26]): 25 mm
- zone of inhibition at 5000 µg/mL (Staphylococcus aureus [27]): 26 mm
- zone of inhibition at 25000 µg/mL (Escherichia coli [28]): 35 mm
- zone of inhibition at 25000 µg/mL (Staphylococcus aureus [29]): 32 mm
- zone of inhibition at 25000 µg/mL (Priestia megaterium [30]): 30 mm
